In article PMC2605181 (Nature chemical biology, 2008):
Entries after “also recorded” stand apart in the source; their conditions may differ.

What was measured:
MAGL [1] = molecular target: T1, MAGL (Mus musculus, UniProt O35678); assay: Competitive ABPP; format: biochemical; conditions: for inhibition of MAGL by competitive ABPP: 30 min
T1 sequence (O35678 1-303): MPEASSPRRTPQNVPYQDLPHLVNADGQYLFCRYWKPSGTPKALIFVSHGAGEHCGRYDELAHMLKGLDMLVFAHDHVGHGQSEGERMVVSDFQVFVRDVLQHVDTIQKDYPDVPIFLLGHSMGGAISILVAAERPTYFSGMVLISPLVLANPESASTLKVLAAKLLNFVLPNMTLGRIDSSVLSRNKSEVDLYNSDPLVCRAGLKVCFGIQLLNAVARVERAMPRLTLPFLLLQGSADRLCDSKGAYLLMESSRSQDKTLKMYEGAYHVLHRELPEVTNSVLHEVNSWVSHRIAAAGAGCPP

MAGL [2] = conditions: cited from earlier work
[3] = cited from earlier work
FAAH [4] = molecular target: T2, FAAH (Mus musculus, UniProt O08914); assay: Competitive ABPP; format: biochemical; conditions: for inhibition of FAAH by competitive ABPP: mouse brain membrane proteome, 30 min, Fig. 1b
T2 sequence (O08914 1-579): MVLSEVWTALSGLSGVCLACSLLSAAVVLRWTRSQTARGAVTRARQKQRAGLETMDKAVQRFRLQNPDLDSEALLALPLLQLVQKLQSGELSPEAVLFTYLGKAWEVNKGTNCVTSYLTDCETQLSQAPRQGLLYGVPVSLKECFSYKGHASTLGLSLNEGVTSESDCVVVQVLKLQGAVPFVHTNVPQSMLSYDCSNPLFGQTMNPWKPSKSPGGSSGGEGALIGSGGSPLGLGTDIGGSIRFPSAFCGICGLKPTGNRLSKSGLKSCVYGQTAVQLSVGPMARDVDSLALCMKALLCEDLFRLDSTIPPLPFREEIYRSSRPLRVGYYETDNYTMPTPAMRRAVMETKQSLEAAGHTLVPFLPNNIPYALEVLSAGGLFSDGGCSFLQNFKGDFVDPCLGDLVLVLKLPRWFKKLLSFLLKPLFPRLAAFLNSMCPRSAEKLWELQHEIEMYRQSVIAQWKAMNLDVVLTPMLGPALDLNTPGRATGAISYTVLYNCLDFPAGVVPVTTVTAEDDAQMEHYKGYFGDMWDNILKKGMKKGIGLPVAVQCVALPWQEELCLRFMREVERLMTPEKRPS
Method in brief: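 Mouse brain membrane proteome (1 mg ml-1 in PBS) preincubated with test compound (1 nM to 10 μM) for 30 min at 37°C, then FP-rhodamine (2 μM final) for 30 min at room temperature, quenched, SDS-PAGE, in-gel fluorescence; DMSO control. kobs [I]-1: proteome with 0.01-15 μM for 10-40 min at 37°C, aliquots FP-rhodamine-labelled 2 min every 10 min; FAAH band density fit exponentially for pseudo-first-order constants.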

ABHD6 = molecular target: T3, ABHD6 (Mus musculus, UniProt Q8R2Y0); assay: Competitive ABPP; format: biochemical; conditions: for inhibition of ABHD6 by competitive ABPP: mouse brain membrane proteome, 30 min, Fig. 1b
T3 sequence (Q8R2Y0 1-336): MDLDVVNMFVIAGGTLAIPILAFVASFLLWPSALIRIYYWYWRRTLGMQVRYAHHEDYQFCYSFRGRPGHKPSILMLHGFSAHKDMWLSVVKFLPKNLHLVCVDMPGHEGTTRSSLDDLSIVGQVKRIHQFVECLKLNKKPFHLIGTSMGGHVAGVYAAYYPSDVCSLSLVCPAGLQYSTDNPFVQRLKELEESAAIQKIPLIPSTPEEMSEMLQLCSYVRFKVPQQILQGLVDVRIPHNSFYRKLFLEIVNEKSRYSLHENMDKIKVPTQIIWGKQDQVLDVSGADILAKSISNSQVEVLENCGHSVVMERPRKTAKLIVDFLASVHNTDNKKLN
Method in brief: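 Mouse brain membrane proteome at 1 mg ml-1 in PBS, preincubated with test compound (1 nM to 10 μM) for 30 min at 37°C, then FP-rhodamine (2 μM final) for 30 min at room temperature. Quenched in SDS loading buffer and boiled 5 min at 90°C. Run on SDS-PAGE with in-gel fluorescence scanning; DMSO-only proteome served as control.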

mice [5] = assay: Tail immersion test of acute thermal pain sensation; format: in vivo, mouse
Method in brief: (§1)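 Test compound was given in 4:1 v/v PEG300:Tween80 at 4 μl g-1: i.p. for tail immersion and acetic acid stretching; p.o. in PEG300 for formalin phase 1 (40 mg kg-1). Rimonabant was given in 18:1:1 saline:ethanol:alkamuls-620. Vehicle and rimonabant-pretreated groups were compared; mean ± SEM, n = 6-14 mice per group.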

mice [6] = assay: Acetic acid writhing; format: in vivo, mouse
Method in brief: as §1

mice [7] = assay: Formalin test; format: in vivo, mouse
Method in brief: as §1

mice [8] = assay: Rectal temperature; format: in vivo, mouse
Method in brief: (§2)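 Measured as part of the cannabinoid tetrad test in mice. Test compound was dissolved in 4:1 v/v PEG300:Tween80 by vortexing, sonication and gentle heating, and given i.p. at 4 μl g-1 body weight; vehicle-only group as control. Rimonabant, where used, was given in 18:1:1 v/v/v saline:ethanol:alkamuls-620.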

mice [9] = assay: Locomotor activity; format: in vivo, mouse
Method in brief: as §2

FAAH [10] = molecular target: T2, FAAH; assay: FAAH activity of brain membranes from treated mice; format: in vivo
Method in brief: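 Male C57Bl/6J mice (6-8 weeks, 20-26 g) dosed i.p. in 4:1 v/v PEG300:Tween80, with vehicle-only controls. Killed by decapitation under isoflurane 0.5-24 h later; brain hemisected and flash frozen, one half used for membrane proteomes. FAAH activity measured by gel competitive ABPP, FP-biotin ABPP-MudPIT and LC-MS oleamide hydrolysis. Means ± SEM, n = 3-5 mice per group.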

[11] = tested on: brain levels of 2-AG, arachidonic acid, NAEs, MAGs; assay: Measurement of brain lipids in treated mice; format: in vivo, mouse
CB1 receptors = assay: CB1 receptor binding assay, cerebellar membranes; conditions: JZL184 0.001-10 µM
CB2 receptors = CB2 receptors (Homo sapiens, UniProt P34972); assay: CB2 receptor binding assay, CB2 transfected CHO cell membranes; conditions: JZL184 0.0005-5 µM
CB2 receptors, sequence (P34972 whole entry): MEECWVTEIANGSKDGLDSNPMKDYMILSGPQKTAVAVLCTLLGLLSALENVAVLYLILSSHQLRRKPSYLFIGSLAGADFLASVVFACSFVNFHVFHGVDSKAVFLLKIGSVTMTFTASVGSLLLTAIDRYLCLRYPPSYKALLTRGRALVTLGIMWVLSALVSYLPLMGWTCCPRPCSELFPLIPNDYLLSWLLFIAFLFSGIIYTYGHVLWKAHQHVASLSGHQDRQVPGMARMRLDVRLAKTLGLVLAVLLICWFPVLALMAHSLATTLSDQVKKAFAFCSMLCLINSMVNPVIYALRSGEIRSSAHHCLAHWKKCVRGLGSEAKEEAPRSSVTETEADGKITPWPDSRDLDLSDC

MAGL [12] = molecular target: T1, MAGL; assay: MAGL activity of brain membranes from treated mice; format: in vivo; conditions: 16 mg kg^-1 i.p., 4 h
brain serine hydrolases = assay: Other brain serine hydrolase activities from treated mice; format: in vivo, mouse; conditions: 16 mg kg^-1, 4 h
Method in brief: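 Male C57Bl/6J mice (6-8 weeks, 20-26 g) given 16 mg kg-1 i.p. in 4:1 v/v PEG300:Tween80 or vehicle alone. At 4 h, killed by decapitation under isoflurane; brain half flash frozen for protein work. Brain membrane proteomes underwent competitive ABPP with the biotinylated FP probe, then MudPIT identification of serine hydrolase activities relative to vehicle. n = 3-5 mice per group.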

[13] = tested on: interstitial brain levels of 2-AG and AEA; assay: In vivo microdialysis, nucleus accumbens, neuronal depolarization; parameters: species or system mouse; conditions: 10 mg kg^-1 i.p.
Method in brief: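 Male C57Bl/6 mice received test compound at t = -60 min. Dialysate was sampled from nucleus accumbens. Depolarization was by perfusion with high potassium/calcium artificial CSF at t = 0-90 min. […] Mean ± SEM; n = 8 treated, 6 vehicle.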

mice [14] = assay: Catalepsy bar test and overt behaviour; format: in vivo, mouse
Method in brief: as §2

[15] = Time course of JZL184 in mouse brain; format: in vivo; conditions: C57Bl/6J
[16] = mouse brain membrane proteome, Fig. 1b
[17] = rimonabant 3 mg kg^-1 pre-treatment
[18] = brain membrane proteome, FP-rhodamine labeling
[19] = 16 mg kg^-1 i.p., wild-type / CB1+/+ mice

COc1ccc(C(O)(c2ccc(OC)cc2)C2CCN(C(=O)Oc3ccc([N+](=O)[O-])cc3)CC2)cc1 [JZL175]
selectivity for MAGL over FAAH and ABHD6 by competitive ABPP (MAGL [1]; [16]): exhibited selectivity for MAGL over both FAAH and ABHD6

CCCCC/C=C\C/C=C\C/C=C\C/C=C\CCCCN1C(=O)C=CC1=O [NAM]
selectivity for MAGL over FAAH and other serine hydrolases (MAGL [2]): some selectivity | potentiation of pharmacological effects of 2-AG in vivo [3]: potentiate the pharmacological effects of 2-AG

CN(Cc1cccc(-c2ccncc2)c1)C(=O)Oc1ccc([N+](=O)[O-])cc1 [WWL98]
inhibition of MAGL by competitive ABPP (MAGL [1]; [16]): inhibited | inhibition of FAAH by competitive ABPP (FAAH [4]): inhibited | inhibition of ABHD6 by competitive ABPP (ABHD6): inhibited

O=C(Oc1ccc([N+](=O)[O-])cc1)N1CCN(C(c2ccc(F)cc2)c2ccc(F)cc2)CC1 [WWL152]
inhibition of MAGL by competitive ABPP (MAGL [1]; [16]): preserve potency | inhibition of FAAH by competitive ABPP (FAAH [4]): greatly reducing activity for FAAH | inhibition of ABHD6 by competitive ABPP (ABHD6): preserve potency

Cc1c(C(=O)NN2CCCCC2)nn(-c2ccc(Cl)cc2Cl)c1-c1ccc(Cl)cc1 [rimonabant, reference compound]
blockade of JZL184 effect in tail immersion test (mice [5]; [17]): blocked | blockade of JZL184 effect in acetic acid writhing test (mice [6]; [17]): blocked | blockade of JZL184 effect in formalin test (mice [7]; [17]): blocked | blockade of hypothermic effect of JZL184 (mice [8]; [17]): completely blocked | effect of rimonabant on its own on movement (mice [9]; rimonabant 3 mg kg^-1): significant reductions in movement | blockade of JZL184-induced immobility (mice [9]; [17]): partial blockade

NC(=O)c1cccc(-c2cccc(OC(=O)NC3CCCCC3)c2)c1 [URB597, reference compound]
brain FAAH activity (FAAH [10]; URB597 10 mg kg^-1 i.p.): completely inhibited | brain 2-AG or arachidonic acid levels ([11]; URB597 10 mg kg^-1 i.p.): without altering | brain anandamide and other NAEs ([11]; URB597 10 mg kg^-1 i.p.): significant elevations

COc1ccc(C(c2ccc(OC)cc2)N2CCN(C(=O)Oc3ccc([N+](=O)[O-])cc3)CC2)cc1 [WWL162]
inhibition of MAGL by competitive ABPP (MAGL [1]; [16]): preserve potency | inhibition of FAAH by competitive ABPP (FAAH [4]): greatly reducing activity for FAAH | inhibition of ABHD6 by competitive ABPP (ABHD6): preserve potency

O=C(Oc1ccc([N+](=O)[O-])cc1)N1CCC(C(O)(c2ccc3c(c2)OCO3)c2ccc3c(c2)OCO3)CC1 [JZL184]
blockade of MAGL activity by competitive ABPP (MAGL [1]; as low as 50 nM JZL184, 30 min preincubation): Near-complete blockade | kobs [I]^-1 for MAGL (MAGL [1]; [18]): 4400 M⁻¹ s⁻¹ | concentration at which inhibition of FAAH is observed by competitive ABPP (FAAH [4]; 30 min preincubation): 10 µM | kobs [I]^-1 for FAAH (FAAH [4]; [18]): 13 M⁻¹ s⁻¹ | concentration at which inhibition of ABHD6 is observed by competitive ABPP (ABHD6; 30 min preincubation): 10 µM | interaction with CB1 receptors (displacement of 3H-rimonabant) (CB1 receptors): did not interact | interaction with CB2 receptors (radioligand displacement) (CB2 receptors): did not interact | blockade of brain MAGL activity (competitive ABPP, ABPP-MudPIT) (MAGL [12]): near-complete blockade | residual brain 2-AG hydrolysis activity (MAGL [12]): 15 % of control | inhibition of brain FAAH by ABPP-MudPIT (FAAH [10]; 16 mg kg^-1, 4 h): partial inhibition | brain FAAH blockade, maximum at any time point (FAAH [10]; 16 mg kg^-1 i.p., 0.5-24 h): ≤ 70% | effect on other brain serine hydrolases by ABPP-MudPIT (brain serine hydrolases): none of the other ∼40 brain serine hydrolases profiled by ABPP-MudPIT were significantly affected | elevation of brain 2-AG above control levels ([11]; 16 mg kg^-1 i.p., for at least 8 h): 7-9 fold | elevation of brain 2-AG (summary statement) ([11]; administration to mice): 8 fold | elevation of brain 2-AG levels above baseline ([11]; higher doses (up to 40 mg kg^-1 i.p.), 4 h): 8-10 fold | period for which elevated brain 2-AG levels were maintained ([11]; single dose): at least 8 h | baseline interstitial levels of 2-AG (before depolarization) ([13]; 1 h prior to depolarization): did not observe changes | interstitial brain levels of 2-AG following neuronal depolarization ([13]; nucleus accumbens): dramatically elevated | interstitial brain levels of AEA ([13]; nucleus accumbens): did not affect; also recorded: no significant alteration | antinociception in tail immersion test (mice [5]; 16 mg kg^-1 i.p., 2 h, wild-type / CB1+/+ mice): significant analgesic activity; also recorded: antinociceptive effects | antinociception in acetic acid writhing test (mice [6]; 16 mg kg^-1, 2 h): significant analgesic activity; also recorded: antinociceptive effects | antinociception in formalin test, phase 1 (mice [7]; 40 mg kg^-1 p.o.): antinociceptive effects | antinociception in formalin test, phase 2 (mice [7]; 40 mg kg^-1 p.o.): antinociceptive effects | analgesic activity in formalin test (mice [7]; text: 16 mg kg^-1, 2 h): significant analgesic activity | hypothermia in CB1^-/- mice (mice [8]; 16 mg kg^-1 i.p., CB1^-/- mice): did not produce significant hypomotility, hypothermia, or analgesia | hypothermia (mice [8]; [19]): significant hypothermia | hypomotility in CB1^-/- mice (mice [9]; 16 mg kg^-1 i.p., CB1^-/- mice): did not produce significant hypomotility, hypothermia, or analgesia | hypomotility (mice [9]; [19]): hypomotility | catalepsy in the bar test (mice [14]; 16 mg kg^-1 i.p.): did not, however, induce catalepsy; also recorded: did not develop catalepsy | overt posture and appearance (spontaneous limb splaying) (mice [14]; JZL184-treated mice): appeared generally normal | half-life [15]: ~7 h
